High-throughput results deposited in PubChem by The Scripps Research Institute Molecular Screening Center.
HCV core dimer: HCV core protein dimerization inhibition; TR-FRET GST/Flag-core106 dimerization, 1536-well; AID 1899; 300,000 compounds, 0.33% hits; inhibition, % at 5 µM;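 active = inhibition above the mean of all tested compounds plus 3 SD, set per screening campaign, cut at about 45% in these data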
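Material: GST/Flag-tagged HCV core106 proteins. Incubation: 4 h, 22.5 °C incubation. Read-out basis: inhibition (%) from 671 over 617 nm ratio. Measured by: TR-FRET, excitation 340 nm, emission 617 and 671 nm.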
TAAR1 ag: human TAAR1 agonism | Q96RJ0 | CHO RD-HGA16 TAAR1, Fluo-8 calcium fluorescence; vehicle wells 0%, saturating PEA agonist 100% | activation, % at 3 µM | 360,000 compounds, 0.99% hits | AID 624467;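 active = activation above the mean activation of all test compounds in the run plus 3 SD, cut at about 38% in these data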
Target sequence (Q96RJ0 whole entry, looked up): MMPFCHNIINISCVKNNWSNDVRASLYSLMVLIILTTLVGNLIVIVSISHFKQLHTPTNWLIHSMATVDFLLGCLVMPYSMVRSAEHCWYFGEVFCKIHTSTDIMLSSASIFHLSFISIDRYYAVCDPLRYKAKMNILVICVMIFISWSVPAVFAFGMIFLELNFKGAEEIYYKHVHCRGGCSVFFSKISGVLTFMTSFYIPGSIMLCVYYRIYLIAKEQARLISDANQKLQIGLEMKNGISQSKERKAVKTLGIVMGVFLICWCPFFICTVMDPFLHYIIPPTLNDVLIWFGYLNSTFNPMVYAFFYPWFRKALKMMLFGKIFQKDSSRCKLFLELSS
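Repeats: no replicates (n 1) | Material: CHO-derived RD-HGA16 cells with stable Gα16 and human TAAR1 | Technique: Kinetic Fluo-8 calcium fluorescence | Schedule: 17-24 h seeding, 75 min 37 °C dye, 30 min RT | Evaluation: % activation from peak over basal fluorescence ratio, DMSO-to-PEA scaled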
rCAG RNA binder: r(CAG) repeat RNA binding | TO-PRO-1 dye displacement fluorescence | inhibition, % at 3 µM | 370,000 compounds, 1.3% hits;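 active = inhibition above the plate cutoff, the mean of all test compounds on that plate plus 3 SD, cut at about 35% in these data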;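 also: higher means more dye released from RNA so lower well fluorescence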
TAAR1 antagonist: antagonists of human TAAR1 | AID 624466 | Q96RJ0 | inhibition, % at 3 µM | CHO RD-HGA16 TAAR1, Fluo-8 calcium fluorescence, antagonist | 360,000 compounds, 1.5% hits;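 active = inhibition above a per-plate cutoff, the mean inhibition of test compounds on that plate plus 3 SD, cut at about 49% in these data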
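Test system – hTAAR1-expressing CHO RD-HGA16 cells, Gα16-coupled · Also added – β-PEA at EC80 concentration, post-compound challenge · Compound – 3 µM, single point · Incubation – dye loading 75 min at 37 °C, then 30 min room temperature · Measured by – Fluo-8 intracellular calcium dye fluorescence, real-time kinetic reads · Benchmarks – vehicle and agonist controls · Replicates – singlicate, one well per test compound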
HCV NS3 hel inh: inhibitors of Hepatitis C virus NS3 helicase | NS3 helicase DNA unwinding, Cy5 molecular beacon fluorescence | inhibition, % at 10.9 µM | 290,000 compounds, 0.56% hits;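 active = inhibition above the mean of all tested compounds plus 3 SD, set per campaign, cut at about 35% in these data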
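Measured by: Cy5 fluorescence, 0 and 60 min reads / Assay system: NS3 helicase fragment of HCV / Control set: low DMSO, high thioflavine S at 110 µM / Times: 1 h reaction at 25 °C, ATP-initiated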
nonsel antag count: counter-screen for TAAR1 antagonists: nonselective antagonists; shares compounds with TAAR1 antagonist; counterscreen cell line, calcium fluorescence, antagonist mode; inhibition, % at 3 µM; 2,400 compounds, 77% hits; AID 651780; in the data active = inhibition above about 22%;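 also: CHO-Ga16 host cells stimulated with ATP at an EC80 level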
TAAR1 antag conf: confirmation of human TAAR1 antagonists. shares compounds with TAAR1 antagonist. TAAR1-expressing cells, fluorescence antagonist read-out. inhibition, % at 3 µM. 2,400 compounds, 40% hits. AID 651785; in the data active = inhibition above about 49%;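 also: CHO-Ga16 host cells challenged with agonist PEA near its EC80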
Ga16 nonsel ag: nonselective Ga16 agonism, counter-screen; 2,400 compounds, 18% hits; activation, % at 3 µM; Ga16-expressing cells, calcium fluorescence, agonist counterscreen; AID 651953; shares compounds with TAAR1 antagonist; in the data active = activation above about 12%
TAAR1 ag count: counter-screen for human TAAR1 antagonists: TAAR1 agonists; shares compounds with TAAR1 antagonist; hTAAR1 cell line, fluorescence activation, agonist mode; activation, % at 3 µM; 2,400 compounds, 2% hits; in the data active = activation above about 37%;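 also: CHO cells stably expressing TAAR1 with calcium dye readout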
A number is an active result; . = inactive; / = not tested or not shown. An excerpt weighted towards active compounds, which were near 3.7% of everything screened.

SMILES | HCV core dimer | TAAR1 ag | rCAG RNA binder | TAAR1 antagonist | HCV NS3 hel inh | nonsel antag count | TAAR1 antag conf | Ga16 nonsel ag | TAAR1 ag count
CC1Cc2ccccc2N1S(=O)(=O)c1cccc(C(=O)N2CCCCC2)c1 (configuration not stated) | / | . | . | . | / | / | / | / | /
Cc1cccc(C(C#N)c2nc3ccccc3nc2C(F)(F)F)c1 (configuration not stated) | . | . | . | 79.9 | . | . | 82.8 | . | .
Cc1nc2ccc(S(=O)(=O)NCC(=O)N(C)Cc3ccc(F)cc3)cc2s1 | / | / | . | / | / | / | / | / | /
CC1=NN(Cc2ccccc2)C(=O)/C1=C\c1ccc(N(C)C)cc1 | . | . | . | . | . | / | / | / | /
COc1cc(CN2CC(=O)N(c3ccccc3Cl)C2=S)cc(OC)c1OC | . | . | . | 75 | . | 49 | 66 | 14 | .
Oc1ccc(N=Nc2ccc3c(c2)OCCO3)c(O)c1 | . | . | . | . | . | / | / | / | /
O=C(NCCCN1CCOCC1)c1ccccc1N1C(=O)[C@@H]2Cc3c([nH]c4ccccc34)C(c3cccc(Cl)c3)N2C1=O (some centres not stated) | . | . | . | 71 | . | 47 | 70 | 23 | .
CC[C@@]1(C(=O)OC)N[C@H](CN(C)C(=O)c2ccc(C(C)(C)C)cc2)[C@@H]2C(=O)N(Cc3ccccc3)C(=O)[C@@H]21 | / | . | . | 66.3 | / | 27.8 | 51.1 | . | .
Cc1ccc(Cl)cc1-c1cc(C(=O)NCc2ccc(C(F)(F)F)cc2)[nH]n1 | / | . | . | 76.7 | / | 42.4 | 65.8 | 32.5 | 58.0
Cc1ccc2c(c1)N(CC(=O)NCCCc1ccccc1)C(=O)c1cccnc1O2 | . | . | . | 73 | . | 27 | . | . | .
Cn1c(Cc2cccs2)nnc1SCC(=O)Nc1ccc(OCc2ccccc2)cc1 | / | / | . | / | / | / | / | / | /
COCCn1ccc2c(OCC(=O)Nc3ccccc3OC)cccc2c1=O | . | . | . | 58 | / | 27 | . | . | .
NC(=O)c1sc2nc(-c3ccccc3)ccc2c1N | . | . | . | . | . | / | / | / | /
O=C(NN=C1CCCC1)c1cc(-c2ccc(F)cc2)nc2ccccc12 | . | . | . | . | . | / | / | / | /
CSc1ccccc1C(=O)NCc1ccc(C)cc1 | . | . | . | 104 | . | . | . | . | .
NC(=O)COc1cccc(/C=N/NC(=O)c2ccc(-n3cccc3)cc2)c1 | . | . | . | 84.0 | . | . | 55.2 | . | .
CCOC(=O)C1=NOC(C(=O)Nc2nccs2)(C(=O)C2CC2)C1 (configuration not stated) | / | / | . | / | / | / | / | / | /
O=C(c1cccc(F)c1F)N(Cc1ccccn1)CC1CCCO1 (configuration not stated) | / | / | . | / | / | / | / | / | /
NNC(=O)c1[nH]c2ccc([N+](=O)[O-])cc2c1-c1ccccc1 | . | . | . | . | . | / | / | / | /
Cc1cc(C)nc(NS(=O)(=O)c2ccc(N/C=C\C(=O)c3ccc(Cl)cc3)cc2)n1 | . | . | . | . | . | / | / | / | /
COc1ccc(Nc2nc(C(=O)N3CCc4cc(OC)c(OC)cc4C3)cs2)cc1 | . | . | . | 57 | . | 22 | . | . | .
O=C(Cc1ccccc1F)Nc1nc(-c2ccc(F)cc2)cs1 | . | . | . | 73.9 | . | 30.0 | 59.4 | . | .
COc1ccccc1CC(=O)Nc1nc(-c2ccc(F)c(F)c2)cs1 | . | . | . | 51.1 | . | 22.2 | . | . | .
CCOC(=O)C(NCc1ccc(OC)cc1)(NC(C)=O)C(F)(F)F (configuration not stated) | . | . | . | . | . | / | / | / | /
CC(=O)OCC(=O)NCC1CCN(C(=O)C(=O)c2cc3ccccc3o2)CC1 | / | . | . | . | / | / | / | / | /
SMILES | HCV core dimer | TAAR1 ag | rCAG RNA binder | TAAR1 antagonist | HCV NS3 hel inh | nonsel antag count | TAAR1 antag conf | Ga16 nonsel ag | TAAR1 ag count
Cc1[nH]c2ccccc2c1/C=C(\C#N)C(=O)NCc1ccccc1 | . | . | . | . | . | / | / | / | /
COc1cccc(NC(=O)CSC2=NN3CCCC(=O)N=C3S2)c1 | . | . | . | 104.1 | . | . | . | . | .
COC[C@@H]1CCCN1c1cccc2c1S(=O)(=O)N1CC[C@H](C1)O2 | / | / | . | / | / | / | / | / | /
O=C1CC2c3cc(-c4cc5ccccc5o4)ccc3CCN2C(=O)CN1Cc1ccccc1 (configuration not stated) | / | . | . | 54 | / | 27 | . | . | .
COc1ccc(C(=O)Nc2nc(CC(=O)NCc3c(F)cccc3F)cs2)cc1 | / | . | . | 71 | / | 25 | 50 | 14 | .
C#CCNC(=O)C[C@@H]1C[C@@]2(C(=O)OC)CCCCC=C2N(Cc2ccc3c(c2)OCO3)C1=O | / | . | . | . | / | / | / | / | /
CC(C)(C)c1ccc(C#C[C@@H]2C=C[C@@H](O)[C@@H](COC(=O)Nc3ccccc3)O2)cc1 | / | . | . | . | / | / | / | / | /
COc1ccc2[nH]c(=O)c(CN(Cc3nnnn3Cc3ccco3)C3CCCCC3)cc2c1 | . | . | . | 67 | 42 | 28 | 51 | 12 | .
Cc1cccc(-c2noc(-c3ccccc3C(=O)NCc3ccco3)n2)c1 | . | . | . | 52 | . | 26 | . | . | .
COc1cccc(/C=N/Nc2nnc3c(n2)[nH]c2ccccc23)c1OC | . | . | . | 61 | . | . | . | . | .
Cc1cc(NC(=O)CSc2nc3sc4c(c3c(=O)n2C)CCCC4)no1 | . | . | . | . | . | / | / | / | /
O=C(Nc1cccc(C(F)(F)F)c1)OC1CCC12CCC(c1ccccc1)CC2 (configuration not stated) | / | / | . | / | / | / | / | / | /
Cc1ccc(C(C(=O)NCC2CCCO2)N(Cc2ccccc2)C(=O)c2ccc(-c3ccccc3)[nH]2)o1 (configuration not stated) | . | . | . | 67 | . | 31 | . | . | .
Cc1csc(N2CCN(c3cc4nc(-c5ccncc5)[nH]c4cc3Cl)CC2)n1 | . | . | . | 58 | . | 30 | . | . | .
COc1ccc2[nH]c3c(c2c1)CCN[C@]31C(=O)N(c2ccccc2)c2ccccc21 | / | / | . | / | / | / | / | / | /
O=C(CSc1nnc(COc2ccccc2)n1-c1ccc(Cl)cc1)Nc1ccccc1-c1ccccc1 | / | / | . | / | / | / | / | / | /
NC(=O)c1nsc(C(=O)N(c2ccccc2)C(C(=O)NC2CCCCC2)c2ccc(O)cc2)c1N (configuration not stated) | . | . | . | 63.7 | . | 24.5 | . | . | .
c1ccc(CCNc2nc(-c3ccncc3)nc3ccccc23)cc1 | . | . | . | 66.7 | . | 26.6 | . | . | .
